Screening data (PubChem BioAssay)
IDH1 R132H inh – blocks human IDH1 R132H reductase activity; 0.18% of 70,000 active; inhibition, % at 10 µM; diaphorase/resazurin fluorescence, 60 min; in the data active means inhibition above about 34%; inconclusive means no clear call, values can overlap the other calls; inactive means below about 11%;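 further: 0% = DMSO and 100% = no enzyme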
Target sequence (O75874 whole entry R132H): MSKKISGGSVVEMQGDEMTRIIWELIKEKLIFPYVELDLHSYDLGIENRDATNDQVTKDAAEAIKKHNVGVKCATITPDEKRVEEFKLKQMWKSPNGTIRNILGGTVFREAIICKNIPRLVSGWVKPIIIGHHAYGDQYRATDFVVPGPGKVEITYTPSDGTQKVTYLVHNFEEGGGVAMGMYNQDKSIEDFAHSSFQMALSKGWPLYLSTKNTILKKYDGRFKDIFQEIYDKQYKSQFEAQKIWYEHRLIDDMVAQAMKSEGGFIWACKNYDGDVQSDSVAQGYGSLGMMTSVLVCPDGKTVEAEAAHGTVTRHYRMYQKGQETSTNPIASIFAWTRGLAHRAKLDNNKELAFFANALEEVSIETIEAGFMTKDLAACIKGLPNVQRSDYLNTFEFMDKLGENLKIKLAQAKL
T cruzi growth-1 – T. cruzi proliferation inhibition; T. cruzi beta-gal in NIH3T3, GalScreen luminescence, 90 h; 5.9% of 77,000 active; AID 624255; inhibition, % at 8.34 µM;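 active means mean inhibition above about 93%, with at least 55% of replicates each passing it, limit read from the data, passing the limit was not always enough; inconclusive means only one of those two conditions holds; inactive means neither condition holds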
Pf Dd2 growth – inhibitors of Plasmodium falciparum Dd2 growth | P. falciparum Dd2 growth, SYBR Green, 72 h; active compounds read low | activity change, % at 10 µM | 2.3% of 94,000 active | AID 1159554; in the data active means activity change below about -80%; inconclusive means no clear call, values can overlap the other calls
GASC1 inh – blocks human GASC-1 (KDM4C) demethylase activity. inhibition, % at 12.5 µM. GST-KDM4C 2-372, H3K9me3 peptide, LANCE TR-FRET. 0.15% of 96,000 active. Q9H3R0;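 active means mean replicate inhibition above about 25%, with at least 55% of replicates also reaching it, limit read from the data, passing the limit was not always enough; inconclusive means only one of those two conditions met; inactive means neither condition met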
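System: N-terminal GST-fused human GASC-1 (KDM4C) fragment, residues 2-372; amount: enzyme final amount 10 nM; incubation: reaction 30 min RT, detection step 1 h RT; medium: HEPES buffer, pH 7.5, plus ascorbate; technique: LANCE TR-FRET, Eu antibody, ULight-streptavidin, EDTA, ex 340 nm, em 618/671 nm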
T cruzi growth-2 – Trypanosoma cruzi proliferation inhibition; AID 651739; inhibition, % at 8.35 µM; 72% of 5,600 active; shares compounds with T cruzi growth-1; T. cruzi beta-gal in NIH3T3, GalScreen luminescence, 90 h;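 active means mean replicate inhibition above about 95% and at least 55% of replicates individually reaching it, limit read from the data; inconclusive means only one of the two criteria is met; inactive means neither criterion is met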
T cruzi growth-3 – Trypanosoma cruzi proliferation inhibition; shares compounds with T cruzi growth-1; T. cruzi beta-gal in NIH3T3, GalScreen luminescence, 90 h; inhibition, % at 2.09 µM; 21% of 5,600 active; AID 651740;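 active means mean inhibition above about 95%, with at least 55% of replicates also reaching it, limit read from the data; inconclusive means meets just one of the two conditions; inactive means meets neither condition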;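 further: plate controls were neutral control median for no effect and positive control median for full effect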
NIH3T3 tox – NIH/3T3 (mouse) viability loss | shares compounds with T cruzi growth-1 | NIH/3T3 viability, CellTiter-Glo ATP luminescence, 90 h | cytotoxicity (signal decrease), % at 8.35 µM | 14% of 5,600 active | AID 651742;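 active means mean signal decrease across replicates above about 35% based on untreated-well scatter, with enough replicates individually passing, limit read from the data; inconclusive means no rule stated though some were filed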;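 further: 0% = median of neutral control wells and 100% = median of positive control wells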
NIH3T3 tox 2 – NIH/3T3 (mouse) viability loss. shares compounds with T cruzi growth-1. NIH/3T3 viability, CellTiter-Glo ATP luminescence, 90 h. inhibition, % at 24.9 µM. 56% of 5,600 active;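 active means mean loss of cell viability signal at or above a set limit, and enough replicates individually reaching it; inconclusive means meets only the mean limit or only the replicate share; inactive means meets neither condition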;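 further: 0% = median of neutral control wells and 100% = median of positive control wells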
Active calls of the source: *; ? = inconclusive; . = no result given. Rows were chosen to be rich in hits. Some 5.9% of all compounds tested hit in one or more screens of this group.

SMILES	IDH1 R132H inh	T cruzi growth-1	Pf Dd2 growth	GASC1 inh	T cruzi growth-2	T cruzi growth-3	NIH3T3 tox	NIH3T3 tox 2
O=C(C[C@@H]1C[C@@H]2c3cc(NC(=O)Nc4ccc(C(F)(F)F)cc4)ccc3O[C@@H]2[C@H](CO)O1)NCc1ccc(Cl)cc1	0	166*	-45	0	109*	2	-12	-17
O=C(Nc1ccc(F)cc1)N1CCCCN2[C@H](C1)[C@H](c1ccc(C#CC3CC3)cc1)[C@@H]2CO	.	122*	-47	-1	100*	34	26	23
C[C@@H]1CCCCO[C@H](CN(C)C(=O)Nc2cccc3ccccc23)[C@H](C)CN([C@@H](C)CO)C(=O)c2cc(NC(=O)c3ccccc3)ccc2O1	0	101*	-65	-1	109*	70	-7	-5
C[C@@H]1CN([C@@H](C)CO)C(=O)c2cccc(NC(=O)C3CC3)c2O[C@@H]1CN(C)Cc1ccc(C(=O)Nc2ccccc2N)cc1	.	76	-14	3	.	.	.	.
C[C@@H]1CN([C@@H](C)CO)C(=O)c2cccc(NC(=O)Nc3ccc(C(F)(F)F)cc3)c2O[C@@H]1CN(C)Cc1ccc(Cl)c(Cl)c1	1	?	-29	7	108*	60	5	100*
O=C(NO)c1cccc(C(=O)N/N=C/c2ccc(O)c(O)c2O)c1	-1	.	.	.	.	.	.	.
O=C(NCc1ccccn1)C(=O)Nc1ccccc1F	0	.	.	.	.	.	.	.
N#C[C@@H]1[C@@H](c2ccc(C#Cc3ccccc3F)cc2)[C@H](CO)N1C(=O)c1cccnc1	.	69	-33	-2	.	.	.	.
Cc1ccccc1S(=O)(=O)N1CC[C@@H]2[C@H]1c1cc(-c3ccccc3F)ccc1N[C@@H]2CO	.	-11	2	0	.	.	.	.
O=C(COc1ccccc1C(=O)O)Nc1ccccc1	0	.	.	.	.	.	.	.
CCCC#Cc1ccc2c(c1)O[C@@H](CN(C)C(=O)Nc1ccc(OC)cc1)[C@@H](C)CN([C@H](C)CO)S2(=O)=O	.	104*	-68	-1	112*	50	1	31
C[C@H](CO)N1C[C@H](C)[C@@H](CN(C)CC2CCCC2)Oc2ncc(C#CCc3ccccc3)cc2C1=O	-4	97*	-87*	0	101*	106*	?	104*
C[C@@H]1CCCCO[C@H](CN(C)S(=O)(=O)c2ccccc2)[C@@H](C)CN([C@@H](C)CO)C(=O)c2cc(NC(=O)Nc3ccc(F)cc3)ccc2O1	.	106*	-75	-1	108*	75	5	36*
COc1ccc(NC(=O)Nc2ccc3c(c2)C(=O)N([C@H](C)CO)C[C@@H](C)[C@H](CN(C)S(=O)(=O)c2cccs2)OCCCC[C@@H](C)O3)cc1	.	108*	-78	-2	108*	22	1	-2
C[C@H]1CN([C@@H](C)CO)C(=O)c2cc(NC(=O)CCCCCC(=O)Nc3ccccc3N)ccc2O[C@H]1CN(C)Cc1ccc(C(F)(F)F)cc1	.	90	-25	1	.	.	.	.
COc1cc(/C=C/CO[C@@H]2O[C@H](CO)[C@@H](O)[C@H](O)[C@H]2O)ccc1O	0	.	.	.	.	.	.	.
O=C(Nc1cccc(F)c1)N1CCCCN2[C@H](CO)[C@H](c3ccc(-c4ccccc4F)cc3)[C@@H]2C1	.	107*	8	1	96*	91	19	59*
CN(C)C(=O)c1ccc(-c2ccc([C@@H]3[C@@H](C#N)N(C(=O)C4CCOCC4)[C@H]3CO)cc2)cc1	.	98*	25	0	78	21	-15	18
C=C1CC[C@H]2C(=C)CC[C@@]3(O)C(=C)C(=O)O[C@@H]3[C@@H]12	0	.	.	.	.	.	.	.
COC(=O)c1c(-c2ccc(F)cc2)csc1NC(=O)CSc1ncnc2sc3c(c12)CCC3	0	.	.	.	.	.	.	.
CO[C@H]1CN(C)C(=O)c2ccc(NC(=O)C3CC3)cc2OC[C@H](C)N(C(=O)c2cccnc2)C[C@@H]1C	0	112*	29	1	-186	22	-7	-17
CCc1ccc(CCC(=O)Nc2cc(Cl)ccc2Cl)o1	-1	.	.	.	.	.	.	.
C[C@@H]1CCCCO[C@H](CN(C)S(=O)(=O)c2ccc(Cl)cc2)[C@H](C)CN([C@@H](C)CO)C(=O)c2cc(NC(=O)Nc3ccc4c(c3)OCO4)ccc2O1	.	100*	-85*	0	105*	113*	-3	11
N#Cc1cccc(-c2ccc3c(c2)[C@@H]2[C@@H](CCN2Cc2cncnc2)[C@@H](CO)N3)c1	.	105*	-53	1	89	51	-2	12
COc1ccccc1C#Cc1ccc([C@@H]2[C@@H](C#N)N(C(=O)C3CC3)[C@@H]2CO)cc1	.	80	-3	-1	.	.	.	.
SMILES	IDH1 R132H inh	T cruzi growth-1	Pf Dd2 growth	GASC1 inh	T cruzi growth-2	T cruzi growth-3	NIH3T3 tox	NIH3T3 tox 2
C[C@@H]1CN([C@@H](C)CO)S(=O)(=O)c2ccc(-c3ccncc3)cc2O[C@H]1CN(C)C(=O)Nc1ccc(F)cc1	.	102*	4	-3	101*	86	-11	64*
COc1ccc(-c2ccc3c(c2)[C@@H]2[C@@H](CCN2C(=O)c2ccc4c(c2)OCO4)[C@@H](CO)N3C)cc1	.	100*	-56	-2	105*	100*	22	19
C[C@@H]1CN([C@H](C)CO)S(=O)(=O)c2ccc(C3=CCCC3)cc2O[C@H]1CN(C)S(=O)(=O)c1ccc(F)cc1	.	116*	-41	0	107*	83	17	25*
C[C@@H]1CCCCO[C@H](CN(C)S(=O)(=O)c2cccs2)[C@@H](C)CN([C@@H](C)CO)C(=O)c2cc(NS(=O)(=O)c3ccc(Cl)cc3)ccc2O1	.	93*	-57	0	98*	99*	-16	-2
COc1ccccc1NC(=O)Cn1nnc(-c2cccs2)n1	0	.	.	.	.	.	.	.
C[C@@H]1CN([C@H](C)CO)C(=O)c2cc(NS(=O)(=O)c3ccc(F)cc3)ccc2O[C@@H](C)CCCCO[C@H]1CN(C)C(=O)Nc1ccc(F)cc1	.	30	-37	1	.	.	.	.
O=C(CNCCO)Nc1sc2c(c1C(=O)Nc1ccc(Br)cc1)CCC2	1	.	.	.	.	.	.	.
CCCC1=CC(=O)C(O)C1O (stereo unspecified)	0	.	.	.	.	.	.	.
COc1cc(NC(=O)COc2ccccc2Cl)ccc1NC(=O)c1cc2ccccc2o1	1	.	.	.	.	.	.	.
CCc1ccc2[nH]c(C(=O)Nc3ccccc3C(C)CC)cc2c1 (stereo unspecified)	2	.	.	.	.	.	.	.
